Results on 33 compounds are retold here after ChEMBL document CHEMBL1133103, “Design, synthesis, and structure-activity relationships of novel non-imidazole histamine H(3) receptor antagonists” (J Med Chem, 2000).

Experiment [1] concerns the target T1, Histamine H3 receptor (Cavia porcellus, UniProt Q9JI35). As to the kind of experiment: In vitro binding affinity for histamine H3 receptor was determined in guinea-pig cerebral cortex using [3H](R)-alpha-methylhistamine. It is filed as tissue-based.
The target of experiment [2] is Histamine H3 receptor (Cavia porcellus) (UniProt Q9JI35). As to the kind of experiment: Tested in vitro against histamine H3 receptor mediated inhibition of cholinergic neurogenic contractions in isolated guinea pig ileum. The class given is functional, tissue-based. Put shortly: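 Electrically stimulated guinea-pig ileum, where H3 receptors mediate inhibition of cholinergic neurogenic contractions. Agonist was (R)-α-methylhistamine. pKB ± SEM was estimated from single shifts of the agonist concentration-effect curve in at least four separate tissues, for compounds acting as surmountable antagonists. Compounds were given as dihydrochloride salts.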

Experiment [3] has as its target T1, Histamine H3 receptor. In words: In vitro binding affinity towards histamine H3 receptor was determined in guinea-pig cerebral cortex using [3H](R)-alpha-methylhistamine.

The structures appear in SMILES notation.

Sequence of Histamine H3 receptor (Cavia porcellus) (Q9JI35 whole entry): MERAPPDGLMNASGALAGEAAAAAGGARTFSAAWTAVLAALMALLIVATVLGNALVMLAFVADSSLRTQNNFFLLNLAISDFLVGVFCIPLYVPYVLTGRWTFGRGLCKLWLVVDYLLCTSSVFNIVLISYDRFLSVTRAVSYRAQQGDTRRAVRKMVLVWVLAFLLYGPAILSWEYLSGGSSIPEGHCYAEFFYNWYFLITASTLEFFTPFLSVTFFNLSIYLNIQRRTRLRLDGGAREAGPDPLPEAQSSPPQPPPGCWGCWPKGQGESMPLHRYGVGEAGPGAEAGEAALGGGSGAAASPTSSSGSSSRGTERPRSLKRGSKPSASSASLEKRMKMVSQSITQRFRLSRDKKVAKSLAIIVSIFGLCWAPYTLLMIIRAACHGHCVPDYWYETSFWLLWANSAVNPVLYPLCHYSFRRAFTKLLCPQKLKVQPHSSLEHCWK
T1 sequence (Q9JI35 whole entry): as above

In the case of `O=[N+]([O-])c1ccc(OCCCN2CCC(Nc3nc4ccccc4s3)CC2)cc1`, at Histamine H3 receptor [1], the Ki (in general, the dissociation constant of the complex between target and ligand, obtained from inhibition or displacement) is 6.31 nM.
On Histamine H3 receptor [1], `N=C(NCCCN1CCCC1)NCc1ccc(Cl)cc1` gave a Ki of 56.2 nM. The pKB – broadly, −log10 of the KB, conventionally taken in molar units – in experiment [2] amounted to 6.42.
The like results for `S=C(NCCCN1CCCC1)NCc1ccc(Cl)cc1` were, in that order, 407 nM and 5.66.
The like results for `N=C(NCCCN1CCCC1)Nc1ccc(Cl)cc1` were, in that order, 53.7 nM and 6.03.
In the same order, the values of `N=C(NCCCN1CCCC1)NCCc1ccc(Cl)cc1` are 0.933 nM and 6.68.
The compound `N=C(N)N(CCCCCN1CCCC1)Cc1ccc(Cl)cc1` gave a Ki at Histamine H3 receptor [1] of 1.07 nM. The compound further gave a pKB in experiment [2] of 7.91.
With `N=C(NCCCCCN1CCCC1)NCCc1ccc(Cl)cc1`, the Ki on Histamine H3 receptor [1] is 7.59 nM. Further, the negative logarithm of the KB (pKB) in experiment [2] was determined as 7.06.
The like results for `N=C(NCCCCCN1CCCC1)NCC12CC3CC(CC(C3)C1)C2` were, in that order, 3.55 nM and 7.9.
The like results for `N=C(NCCCCCN1CCCCC1)NCC12CC3CC(CC(C3)C1)C2` were, in that order, 10.7 nM and 8.14.
The like results for `N=C(NCCCCN1CCCC1)NCc1ccc(Cl)cc1` were, in that order, 5.13 nM and 7.32.
At Histamine H3 receptor [1], `O=S(=O)(NCCCN1CCCC1)c1ccc2ccccc2c1` showed a Ki of 324 nM. This compound also showed a pKB in experiment [2] of 5.96.
The like results for `N=C(NCCCCCN1CCCC1)NCC1CCCCCC1` were, in that order, 3.55 nM and 7.67.
In the same order, the values of `N=C(N)N(CCCCCCCCN1CCCC1)Cc1ccc(Cl)cc1` are 4.68 nM and 8.09.
In turn, `COc1ccc(C/N=C(\N)NCCCN2CCCC2)cc1` showed a Ki on Histamine H3 receptor [1] of 83.2 nM. For the same compound, the pKB in experiment [2] is 6.08.
The compound `N=C(NCCCCCN1CCCC1)NCC1CCCCC1` gave a Ki at Histamine H3 receptor [1] of 1.41 nM. For the same compound, the pKB in experiment [2] was found to be 7.52.
In the same order, the values of `N=C(NCCCN1CCCC1)NCc1ccccc1` are 20 nM and 6.2.
As for `O=[N+]([O-])c1ccc(OCCCCCN2CCCC2)cc1`, the Ki on Histamine H3 receptor [3] turned out to be 39 nM.
For `N=C(N)N(CCCCN1CCCC1)Cc1ccc(Cl)cc1`, the Ki at Histamine H3 receptor [1] is 7.94 nM. In experiment [2], this compound returned a pKB of 7.34.
Consider `N=C(NCCCCCN1CCCCCC1)NCC12CC3CC(CC(C3)C1)C2`, for which, at Histamine H3 receptor [1], the Ki was 7.94 nM. The same compound had a pKB in experiment [2] of 7.84.
In the same order, the values of `N=C(NCCCN1CCCC1)NCc1cccc(Br)c1` are 25.7 nM and 6.46.
In the same order, the values of `N=C(NCCCCCN1CCCC1)NCc1ccc(Cl)cc1` are 5.37 nM and 7.3.
As for `O=S(=O)(Cc1ccc(Cl)cc1)NCCCN1CCCC1`, on Histamine H3 receptor [1], the affinity corresponds to a Ki of 537 nM. Besides, in experiment [2], the pKB amounted to 6.24.
The like results for `N=C(NCCCN1CCCC1)NCc1ccc(C(F)(F)F)cc1` were, in that order, 100 nM and 6.1.
In the same order, the values of `N=C(NCCCN1CCCC1)NCc1ccc(I)cc1` are 53.7 nM and 6.43.
The like results for `CN(C)CCCSC(=N)N` were, in that order, 47.9 nM and 5.93.
With `N=C(NCCCN1CCCC1)NCc1ccccc1Br`, at Histamine H3 receptor [1], affinity was put at a Ki of 42.7 nM. The pKB in experiment [2] came out at 6.27.
In the same order, the values of `N=C(NCCCCN1CCCC1)NCCc1ccc(Cl)cc1` are 6.76 nM and 6.24.
In the same order, the values of `CN(C)CCCNS(=O)(=O)c1ccc2ccccc2c1` are 1000 nM and 5.52.
The like results for `N=C(N)N(CCCCCCN1CCCC1)Cc1ccc(Cl)cc1` were, in that order, 4.17 nM and 8.39.
Consider `N=C(N)N(CCCCCCCN1CCCC1)Cc1ccc(Cl)cc1`, for which the Ki on Histamine H3 receptor [1] is 2 nM. Further, in experiment [2], the negative logarithm of the KB (pKB) was determined as 8.38.
The compound `N=C(NCCCN1CCCC1)NCc1ccc(Br)cc1` gave a Ki at Histamine H3 receptor [1] of 4.68 nM. In experiment [2], the pKB came to 6.45.
In the same order, the values of `O=S(=O)(NCCCN1CCCC1)NCc1ccc(Cl)cc1` are 229 nM and 6.21.
In the same order, the values of `N=C(NCCCCCN1CCCCCCC1)NCC12CC3CC(CC(C3)C1)C2` are 30.2 nM and 7.37.
